Compounds with a hit are over-represented: about 4.4% of the library has one in this group of screens.
SENP1 FRET inh: SENP1 (human) catalytic domain inhibition; 360,000 tested, 0.21% active; Q9P0U3; inhibition, % at 10 µM; recombinant SENP1 catalytic domain, CyPet-SUMO1-YPet FRET cleavage;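 active = inhibition at least 30% at 10 µM, raw YFP signal under a set limit, fluorescence ratio 0.5 to 1.5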
Target sequence (Q9P0U3 419-644 limits assumed): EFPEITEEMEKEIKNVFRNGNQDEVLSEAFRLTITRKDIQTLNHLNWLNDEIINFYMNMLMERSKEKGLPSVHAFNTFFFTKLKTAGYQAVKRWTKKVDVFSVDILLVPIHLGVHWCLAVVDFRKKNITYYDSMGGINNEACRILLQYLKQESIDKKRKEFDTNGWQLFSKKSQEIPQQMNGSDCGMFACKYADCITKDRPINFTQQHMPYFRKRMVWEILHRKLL
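System: Recombinant human SENP1 catalytic domain, His6-tagged | Incubation: Enzyme reaction for 50 min at room temperature, dark | Medium: Tris pH 8 with BME, BSA, NP40 and catalase | Also added: 25 nM SUMO1 FRET substrate | Compound: 10 µM single point, 0.5% DMSO | Measured by: FRET fluorescence in CFP and YFP emission channels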
NR3A LBD binder: modulators (binders) of human NR3A ligand-binding domain. Tm shift relative to glycine control, % at 25 µM. 340,000 tested, 2.5% active. AID 1259313. NR3A LBD differential scanning fluorimetry, Tm shift; 0% = protein alone, 100% = glycine-bound protein;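 active = melting temperature shift of at least 10% of the positive control shift, at one fixed dose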
EBI2 antag: antagonists of human EBI2 receptor; EBI2 beta-arrestin recruitment, luminescence, 7a,25-OHC stimulated; 360,000 tested, 0.81% active; AID 651636; P32249; inhibition, % at 5 µM; in the data active = inhibition above about 38%;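 also: enzyme fragment complementation signal reports receptor beta-arrestin coupling in cells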
Target sequence (P32249 whole entry, looked up, the tested form may be a part): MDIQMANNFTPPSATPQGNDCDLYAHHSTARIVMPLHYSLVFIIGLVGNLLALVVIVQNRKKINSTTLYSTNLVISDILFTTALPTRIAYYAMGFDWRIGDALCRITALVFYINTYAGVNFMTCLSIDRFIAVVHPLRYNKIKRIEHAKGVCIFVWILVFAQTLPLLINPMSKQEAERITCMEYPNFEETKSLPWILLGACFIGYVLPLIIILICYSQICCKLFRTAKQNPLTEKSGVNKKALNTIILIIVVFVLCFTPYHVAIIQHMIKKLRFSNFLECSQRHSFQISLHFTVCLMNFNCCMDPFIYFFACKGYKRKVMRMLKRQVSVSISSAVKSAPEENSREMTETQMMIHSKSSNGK
MPTP inh: inhibitors of mitochondrial permeability transition pore | 360,000 tested, 1.4% active | inhibition, % at 10 µM | isolated mouse mitochondria, Ca2+ swelling absorbance, 30 min | AID 602449;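 active = inhibition of 50% or more, scaled per plate between neutral and stimulator controls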
Rh123 counter: Rhodamine 123 counter-screen of mitochondrial pore hits. shares compounds with MPTP inh. isolated mitochondria, membrane potential, Rhodamine 123 fluorescence. inhibition, % at 10 µM. 5,000 tested, 78% active; in the data active = inhibition above about 22%
MPTP swell DR: MPTP inhibition, dose response swelling confirmation | shares compounds with MPTP inh | isolated mitochondria swelling, absorbance | 780 tested, 58% active | IC50, µM; in the data active = IC50 below about 20 µM
MPTP counter DR: active in counter-screen for permeability transition pore inhibitors; shares compounds with MPTP inh; isolated mitochondria counterscreen, fluorescence read-out; IC50, µM; 780 tested, 49% active; AID 651564; in the data active = IC50 below about 80 µM
Large screens that a line does not name were inactive (follow-up assays come after a bar, where shown).

c1ccc(-[n+]2nc(Nc3cccc4ccccc34)sc2-c2c3ccccc3cc3ccccc23)cc1	MPTP inh 97.5 | Rh123 counter 92.8
COc1cc(OC)cc(C(=O)N2CCC(C(=O)c3ccc(F)cc3)CC2)c1	none
Cc1ccc(S(=O)(=O)N2[C@@H](c3ccc(F)cc3)C(C(=O)O)=CC[C@H]2c2ccc3c(c2)OCO3)cc1	none
O=C(Nc1ccc(C(F)(F)F)cc1)N1CCN(c2ccnc3cc(Cl)ccc23)CC1	MPTP inh 79 | Rh123 counter 81
CCCCC#Cc1ccc(C(=O)NNC(=O)Nc2cc(Cl)cc(Cl)c2)o1	MPTP inh 78.9 | Rh123 counter 76.8
Cc1noc(-c2ccc(C(F)(F)F)cc2)c1NC(=O)Nc1ccc(Cl)cc1	NR3A LBD binder 30, MPTP inh 75 | Rh123 counter 72
Cc1nn(C)c(C(=O)Nc2c(C)nn(Cc3c(F)c(F)c(F)c(F)c3F)c2C)c1Br	none
CN1CCN(C2=Cc3ccc(Cl)cc3Sc3ccc(F)cc32)CC1	MPTP inh 95 | Rh123 counter inactive
O=C(c1ccc(F)cc1F)N1CCCc2ccccc21	none
O=C(CCNc1ccc(Cc2ccncc2)cc1)c1ccc([N+](=O)[O-])cc1	MPTP inh 75.2 | Rh123 counter 67.9
COc1ccc(NC(=S)NC(NC(=O)CCl)C(Cl)(Cl)Cl)c([N+](=O)[O-])c1 (centres undefined)	none
O=C1c2cc([N+](=O)[O-])ccc2-c2cc(Cl)c(NC(=O)C(F)(F)F)cc21	none
Cc1[nH]c2ccccc2c1C1=CC(=O)C=CC1=O	MPTP inh 52 | Rh123 counter inactive
CN1C(=O)CSc2ccc(NC(=O)NCCC3=CCCCC3)cc21	MPTP inh 75.4 | Rh123 counter 78.0
COc1ccccc1NC(=O)N(C)C[C@@H]1OCc2cnnn2CCCC(=O)N([C@@H](C)CO)C[C@@H]1C	none (no result: NR3A LBD binder)
Cc1cc(C)cc(NC(=O)C(OC(=O)c2cc[n+]([O-])cc2)c2ccccc2)c1 (centres undefined)	none
Cc1nnsc1C(=O)N/N=C/c1ccc2ccccc2c1O	MPTP inh 56 | Rh123 counter 56
C=CCN=c1scc(-c2ccc3c(c2)NC(=O)CO3)n1/N=C(\C)c1ccccn1	MPTP inh 94.9 | Rh123 counter 62.2
N#C/C(=C(/O)c1ccc(-c2cccc([N+](=O)[O-])c2)o1)c1nc2ccccc2s1	MPTP inh 98 | Rh123 counter 69
S=C(NCc1cccnc1)Nc1cc(Cl)cc(Cl)c1	MPTP inh 82 | Rh123 counter 82
O=C(CNc1cccc(Br)c1)Nc1ccc(S(=O)(=O)N2CCCCC2)cc1	none (no result: NR3A LBD binder)
S=C(NCCc1ccccc1)Nc1cnc2ccccc2c1	NR3A LBD binder 14, MPTP inh 77 | Rh123 counter 78
O=C(Nc1ccc(Cl)cc1)Nc1ccc(N2CCOCC2)cc1	NR3A LBD binder 11, MPTP inh 69 | Rh123 counter 57
CCOC(=O)c1ccc(N2CCN(c3ccc(F)cc3)CC2)c(NC(=O)Nc2cccc(OC)c2)c1	MPTP inh 91.7 | Rh123 counter 83.9
CC(=O)c1ccc(N2CCN(C(=S)Nc3ccccc3)CC2)cc1	none
CCc1ccccc1OC[C@@H](O)CN[C@H]1CCCc2ccccc21	MPTP inh 104 | Rh123 counter inactive | MPTP swell DR 5.5 | MPTP counter DR 15
Cc1cccc(N2C(=O)N3[C@H](c4ccc(F)cc4)[C@@H]4C(=O)N(C5CCCCC5)C(=O)[C@@H]4[C@]3(Cc3ccc(Cl)cc3)C2=O)c1	none
Cn1nc(C(F)(F)F)c(-c2ccc(F)cc2)c1NC(=O)Nc1ccc(F)cc1	MPTP inh 74 | Rh123 counter 89
CC(C)CC(=O)NC(Nc1ccc([N+](=O)[O-])cc1)C(Cl)(Cl)Cl (centres undefined)	MPTP inh 90 | Rh123 counter 96
O=C(CNC(=O)c1nc[nH]c1C(=O)NCc1ccccc1)OCc1ccccc1	none
CC(C)(C)c1ccc(C(=O)NN2C(=O)CSC2=S)cc1	none
CN1CCN(c2cc3c(c4c2[nH]c2ccccc24)C(=O)CC(C)(C)C3)CC1	MPTP inh 84.3 | Rh123 counter inactive
COc1ccc(CCC(=O)OCC(=O)c2cccc(OC)c2)cc1	none
CC(=O)CC1=NC(C)(C)Cc2ccccc21	none
C#CCOCCOCCOCCNc1nc(N2CCN(C(=O)C([C@@H](C)CC)n3cc(C(N)COC(=O)C(F)(F)F)nn3)CC2)nc(N2CCN(C(=O)[C@H](CCCCN)n3cc(C(N)[C@H](C)CC)nn3)CC2)n1 (some centres undefined)	none (no result: SENP1 FRET inh, EBI2 antag, MPTP inh)
COCCC1CCCCN1C(=O)c1cc(COc2ccc(-n3cncn3)cc2)on1 (centres undefined)	MPTP inh 92.5 | Rh123 counter 100.2
COc1ccc(NC2CCCN(C(=O)CCC3=NNC(=O)CC3)C2)cc1 (centres undefined)	none
CS(=O)(=O)N(CCc1ccccc1)CC(=O)N1CCN(c2ccc(F)cc2)CC1	none
Cc1nc(NC(C)c2ccccc2)c2oc3ccccc3c2n1 (centres undefined)	MPTP inh 64 | Rh123 counter 96
C=C(C)c1cccc(C(C)(C)NC(=O)N(C)C2CCN(C)CC2)c1	none
COc1ccccc1N1CCN(C2CCCN(C(=O)c3oc(C)cc3C)C2)CC1 (centres undefined)	none
O=C(NCc1cccnc1)Nc1cc(Cl)cc(Cl)c1	MPTP inh 85 | Rh123 counter 86
COc1ccc(NC(=S)NNc2ccc([N+](=O)[O-])cc2S(=O)(=O)Nc2ccc(C)cc2C)cc1	SENP1 FRET inh 42, NR3A LBD binder 23, MPTP inh 97 | Rh123 counter 56
C/C(=N\NC(=O)COc1ccc(C)cc1C(C)C)c1cc2ccccc2o1	none
O=C(Nc1ccc2c(c1)S(=O)(=O)N=C1CCCCCN12)c1ccccc1Cl	none
Cc1oc(C(C)(C)C)cc1C(=O)NC1CCN(Cc2ccccc2)CC1	none
C=CCN(CC=C)C(=O)c1ccc2nc(Cc3ccc(OC)c(OC)c3)oc2c1	MPTP inh 50.5 | Rh123 counter inactive | MPTP swell DR inactive | MPTP counter DR 42.7
CCc1ccc(CN(C)C(=O)c2cc(COc3ccc(-n4cncn4)cc3)on2)cc1	MPTP inh 58.7 | Rh123 counter 78.1
COc1ccc(Cl)cc1NC(=O)CSc1nnc(Cc2ccc(C)cc2)c(=O)[nH]1	MPTP inh 63 | Rh123 counter 67
CCCCCCc1cc2cc(S(=O)(=O)c3ccc(F)cc3)c(=O)oc2cc1O	MPTP inh 81.4 | Rh123 counter 93.1
COCc1cc(C)nc(NCCc2ccccc2)c1C#N	none
